Screens (PubChem)
L major viab: reduces viability of Leishmania major promastigotes. AID 1063. 9% of 200,000 active. resazurin fluorescence viability. inhibition, % at 10 µM; in the data active means inhibition above about 50%;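 further: promastigotes grown with compound for 44 hours at 28 °C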
PMI act satM6P: activators of human phosphomannose isomerase at near-saturating mannose 6-phosphate. coupled PMI enzyme assay, resazurin fluorescence, 20 min; hits give high values; 1 = untreated enzyme, 0 = substrate-free blank. activation factor at 20 µM. 0.34% of 190,000 active;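 active means activation factor of 2 or more at 20 µM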
Target sequence (P34949 whole entry, looked up): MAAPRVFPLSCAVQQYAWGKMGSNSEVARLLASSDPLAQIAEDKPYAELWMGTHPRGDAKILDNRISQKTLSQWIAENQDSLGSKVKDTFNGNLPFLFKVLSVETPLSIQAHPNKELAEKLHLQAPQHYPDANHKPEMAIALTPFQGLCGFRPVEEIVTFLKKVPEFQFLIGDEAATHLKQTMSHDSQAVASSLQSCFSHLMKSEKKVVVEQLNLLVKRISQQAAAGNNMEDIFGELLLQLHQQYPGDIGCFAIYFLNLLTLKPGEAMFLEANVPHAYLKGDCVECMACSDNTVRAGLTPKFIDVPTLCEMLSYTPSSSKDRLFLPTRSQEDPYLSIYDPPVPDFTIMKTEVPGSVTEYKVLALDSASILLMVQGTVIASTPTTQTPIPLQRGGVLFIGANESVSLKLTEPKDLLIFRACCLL
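Test system: Human PMI in coupled enzyme assay | Input: 15 ng/mL PMI | Medium: HEPES-buffered pH 7.4 with magnesium and detergent | Compound: One concentration, 20 µM, in 1% DMSO | Incubation: Enzyme reaction with compound 20 min at room temperature | Detection: Diaphorase-driven resazurin-to-resorufin fluorescence, excitation 544, emission 590 nm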
PMI activator: activators of human phosphomannose isomerase. activation factor at 20 µM. purified human PMI, coupled resazurin fluorescence, 20 min; hits give high values; 1 = vehicle control, 0 substrate-free wells. AID 1214. 0.005% of 190,000 active;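 active means activation factor of 2 or more at 20 µM, relative to plate controls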
WT yeast gro inh: growth inhibition of WT yeast, mitochondrial fusion screen. mitochondrial fusion phenotypic screen, WT strain. inhibition, % at 10 µM. 2.1% of 190,000 active; in the data active means inhibition above about 58%; tested in S. cerevisiae
Rad51 HR inh: Rad51 (human) homologous recombination inhibition; inhibition, % at 10 µM; hRad51 DNA strand exchange, fluorescence dequenching; 0.085% of 200,000 active; AID 1385; Q06609;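 active means inhibition above 40% at the single screening dose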;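 further: 0% = DMSO control wells and 100% = blanks with heterologous ssDNA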
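Test system: preformed human Rad51 ssDNA filaments. Compound dosing: single dose, 10 µM final compound. Incubation: filaments 15 min 37 °C, then compound 30 min. Technique: FRET fluorescence dequenching, excitation 485 nm, emission 520 nm. Read-out basis: percent inhibition from fluorescence, normalised to plate control and blank means. Benchmarks: plate controls and plate blanks.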
m-calpain inh: inhibitors of pig calpain II; purified calpain II, fluorogenic peptide substrate, 30 min; inhibition, % at 16 µM; 0.37% of 220,000 active;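 active means inhibition above about 50%, limit read from the data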
Starred values were filed as active, the others as inactive; . = not tested or not shown. The list is not random: actives were taken first. Their share in the collection is about 9.8%.

SMILES	L major viab	PMI act satM6P	PMI activator	WT yeast gro inh	Rad51 HR inh	m-calpain inh
O=C(CCl)Nc1cc(S(=O)(=O)N2CCCCCC2)ccc1Cl	99*	1	0.9	-7	.	7
O=C(Cn1nc(-c2ccccc2Cl)ccc1=O)Nc1ccccc1-c1ccccc1	2	.	.	67*	3	-8
O=S(=O)(c1ccc(NC(=S)NCCc2ccccc2)cc1)N1CCOCC1	69*	1	1	7	-5	14
O=C(Nc1nc(-c2ccc(S(=O)(=O)N3CCCC3)cc2)cs1)C1COc2ccccc2O1 (stereo not drawn)	84*	0.8	0.8	25	-6	-473
CCCCOc1cccc(C(=O)NC(=S)Nc2cccnc2)c1	51*	0.9	0.9	18	.	21
CCOc1ccccc1NC(=S)N1CCN(c2nc(-c3ccc(F)cc3)cs2)CC1	90*	1	0.9	25	21	-35
c1ccc2c(NCC3CCCO3)nc(N3CCOCC3)nc2c1 (stereo not drawn)	9	.	.	0	3	-268
COc1cc(/C=C(/C(=O)c2cccs2)c2nc3ccccc3[nH]2)ccc1O	100*	0.8	0.9	31	-1	16
O=C(NCc1ccc2c(c1)OCO2)c1cc2n(n1)C(C(F)(F)F)CC(c1ccc3c(c1)OCO3)N2 (stereo not drawn)	-6	1	1	10	.	15
Nc1c(Cl)cc(-c2csc(N3CCCC3c3nc4cc(Cl)c(N5CCCCC5)cc4n3CCOCCO)n2)cc1Cl (stereo not drawn)	.	.	.	.	4	.
CC(=O)N1CCC(=NNc2ncc(C(F)(F)F)cc2Cl)CC1	-19	0.8	0.9	14	-7	14
O=C1CCC(NC(=O)c2ccccc2)C(=O)N1 (stereo not drawn)	.	.	.	.	.	-16
Cc1cccnc1Nc1nc(-c2ccc(O)cc2)cs1	99*	1.3	1.1	54	-3	25
CNC(=S)N=Nc1c(O)[nH]c2ccccc12	6	1	0.9	-11	.	2
CNc1nc(N)c(C(=O)C23CC4CC(CC(C4)C2)C3)s1	100*	0.9	0.9	-13	15	4
COc1ccc(NS(=O)(=O)c2cccc(NC(=O)NC3CCCCC3)c2)cc1	99*	0.9	0.8	2	-5	35
Cc1onc(-c2ccccc2Cl)c1C(=O)N(Cc1nc(-c2ccccc2)no1)C1CCCCC1	54*	1	0.9	44	5	44
Cn1c(CCC(=O)OCC(=O)NCc2ccc3c(c2)OCO3)nc(=O)c2ccccc21	-11	1	1.1	-4	-27	12
O=S(=O)(Nc1nc2ccccc2nc1N1CCc2ccccc2C1)c1ccc(Cl)cc1	57*	1	0.9	15	-6	-146
COc1ccc(CCNC(=O)CSc2nc(C)nc3sccc23)cc1OC	.	.	.	.	-3	-6
COc1ccc(N2CCN(C(CNC(=O)C(=O)NCC3CCCO3)c3ccco3)CC2)cc1 (stereo not drawn)	-4	0.8	0.8	10	.	4
CCOC(=O)c1sc(NC(=O)C(CC)Sc2nc3ccccc3[nH]2)nc1C (stereo not drawn)	54*	.	.	.	2	.
O=C(/C=C/c1ccc(Cl)cc1)N1CCN(c2ncccn2)CC1	-6	1	1	10	3	-17
Cc1nn(Cc2nnc(SCC(=O)Nc3ccc(Cl)cc3)n2C)c(C)c1[N+](=O)[O-]	.	.	.	.	14	-14
CCOC(=O)C1(Cc2ccccc2)CCN(C2Cc3ccccc3C2)CC1	83*	1	1	1	5	-30
O=C(COc1ccc2ccc(=O)oc2c1)N1CCN(c2ccccc2)CC1	69*	0.9	1	-10	-2	-153
Cn1c(=O)c2c(nc(CN3CCN(CCO)CC3)n2Cc2ccccc2Cl)n(C)c1=O	.	.	.	14	.	.
O=C(NC1CC1)c1ccc(C2SCC(=O)N2Cc2ccccc2)cc1 (stereo not drawn)	2	1	1	-17	.	18
O=c1c(/C=N/Nc2ccccc2)c(Sc2nnnn2-c2ccccc2)nc2ccccn12	9	2*	1.4	18	.	-2
COc1cc(OC)cc(C(=O)NC(=S)Nc2cccnc2)c1	-3	1	0.9	-8	-7	35
